Results from ChEMBL document CHEMBL5058577, “EUbOPEN Chemogenomics Library 2 (Multiplex)” (2022).

Tested on: HEK-293T
Assay: Multiplex assay against HEK293T
Type: toxicity, cell-based
Conditions: human
In short: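 At seeding, live cells were stained with Hoechst33342, BioTracker Green Microtubule Cytoskeleton Dye, MitoTracker Red and Annexin V Alexa Fluor 680. After compound addition they were imaged on a CQ1 microscope at 37°C and 5% CO2, and CellPathfinder machine-learning gating sorted them into Hoechst high-intensity objects or normal cells, with normal cells further split into healthy, pyknosed or fragmented nuclei and pyknosed cells into mitotic or apoptotic. Tubulin, mitochondrial-mass and membrane-permeability phenotypes are given as per cents of cells with healthy nuclei.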

[1] = 12 h, 1 µM, compound concentration 1 uM, replicate 1
[2] = 12 h, 1 µM, compound concentration 1 uM, replicate 2
[3] = 12 h, 10 µM, compound concentration 10 uM, replicate 1
[4] = 12 h, 10 µM, compound concentration 10 uM, replicate 2
[5] = 24 h, 1 µM, compound concentration 1 uM, replicate 1
[6] = 24 h, 1 µM, compound concentration 1 uM, replicate 2
[7] = 24 h, 10 µM, compound concentration 10 uM, replicate 1
[8] = 24 h, 10 µM, compound concentration 10 uM, replicate 2
[9] = 48 h, 1 µM, compound concentration 1 uM, replicate 1
[10] = 48 h, 1 µM, compound concentration 1 uM, replicate 2
[11] = 48 h, 10 µM, compound concentration 10 uM, replicate 1
[12] = 48 h, 10 µM, compound concentration 10 uM, replicate 2

Which results are given for Cc1cc(O)c(-c2ccc([C@@H](C)CN(C)C)cc2)c2c1[nH]c(=O)c1sccc12?
Population Apoptotic (%) [1]: 63%; Population Fragmented Nuclei (%) [1]: 14%; Population Healthy Nuclei (%) [1]: 49%; Population Hoechst High Intensity Objects (%) [1]: 27%; Population Membrane Permeable-Phenotype (%) [1]: 0%; Population Mitochondria Different-Phenotype (%) [1]: 90%; Population Mitotic Cells (%) [1]: 36%; Population Normal (%) [1]: 72%; Population Pyknosed Nuclei (%) [1]: 36%; Population Tubulin-Different-Phenotype (%) [1]: 78%; Total Cell Count [1]: 209; Population Apoptotic (%) [2]: 59%; Population Fragmented Nuclei (%) [2]: 8%; Population Healthy Nuclei (%) [2]: 66%; Population Hoechst High Intensity Objects (%) [2]: 28%; Population Membrane Permeable-Phenotype (%) [2]: 1%; Population Mitochondria Different-Phenotype (%) [2]: 91%; Population Mitotic Cells (%) [2]: 40%; Population Normal (%) [2]: 71%; Population Pyknosed Nuclei (%) [2]: 25%; Population Tubulin-Different-Phenotype (%) [2]: 74%; Total Cell Count [2]: 207; Population Apoptotic (%) [3]: 53%; Population Fragmented Nuclei (%) [3]: 6%; Population Healthy Nuclei (%) [3]: 44%; Population Hoechst High Intensity Objects (%) [3]: 41%; Population Membrane Permeable-Phenotype (%) [3]: 0%; Population Mitochondria Different-Phenotype (%) [3]: 100%; Population Mitotic Cells (%) [3]: 46%; Population Normal (%) [3]: 58%; Population Pyknosed Nuclei (%) [3]: 48%; Population Tubulin-Different-Phenotype (%) [3]: 60%; Total Cell Count [3]: 268; Population Apoptotic (%) [4]: 70%; Population Fragmented Nuclei (%) [4]: 7%; Population Healthy Nuclei (%) [4]: 60%; Population Hoechst High Intensity Objects (%) [4]: 28%; Population Mitochondria Different-Phenotype (%) [4]: 94%; Population Mitotic Cells (%) [4]: 29%; Population Normal (%) [4]: 71%; Population Pyknosed Nuclei (%) [4]: 31%; Population Tubulin-Different-Phenotype (%) [4]: 72%; Total Cell Count [4]: 195; Population Apoptotic (%) [5]: 65%; Population Fragmented Nuclei (%) [5]: 9%; Population Healthy Nuclei (%) [5]: 60%; Population Hoechst High Intensity Objects (%) [5]: 21%; Population Membrane Permeable-Phenotype (%) [5]: 0%; Population Mitochondria Different-Phenotype (%) [5]: 89%; Population Mitotic Cells (%) [5]: 34%; Population Normal (%) [5]: 78%; Population Pyknosed Nuclei (%) [5]: 30%; Population Tubulin-Different-Phenotype (%) [5]: 67%; Total Cell Count [5]: 230; Population Apoptotic (%) [6]: 68%; Population Healthy Nuclei (%) [6]: 70%; Population Mitochondria Different-Phenotype (%) [6]: 93%; Population Mitotic Cells (%) [6]: 31%; Population Pyknosed Nuclei (%) [6]: 19%; Population Tubulin-Different-Phenotype (%) [6]: 74%; Total Cell Count [6]: 205; Population Apoptotic (%) [7]: 73%; Population Fragmented Nuclei (%) [7]: 8%; Population Healthy Nuclei (%) [7]: 67%; Population Hoechst High Intensity Objects (%) [7]: 36%; Population Membrane Permeable-Phenotype (%) [7]: 1%; Population Mitochondria Different-Phenotype (%) [7]: 92%; Population Mitotic Cells (%) [7]: 26%; Population Normal (%) [7]: 63%; Population Pyknosed Nuclei (%) [7]: 24%; Population Tubulin-Different-Phenotype (%) [7]: 70%; Total Cell Count [7]: 290; Population Apoptotic (%) [8]: 85%; Population Fragmented Nuclei (%) [8]: 7%; Population Healthy Nuclei (%) [8]: 69%; Population Hoechst High Intensity Objects (%) [8]: 25%; Population Membrane Permeable-Phenotype (%) [8]: 0%; Population Mitochondria Different-Phenotype (%) [8]: 93%; Population Mitotic Cells (%) [8]: 14%; Population Normal (%) [8]: 74%; Population Pyknosed Nuclei (%) [8]: 23%; Population Tubulin-Different-Phenotype (%) [8]: 80%; Total Cell Count [8]: 203; Population Apoptotic (%) [9]: 86%; Population Fragmented Nuclei (%) [9]: 13%; Population Healthy Nuclei (%) [9]: 65%; Population Hoechst High Intensity Objects (%) [9]: 24%; Population Membrane Permeable-Phenotype (%) [9]: 0%; Population Mitochondria Different-Phenotype (%) [9]: 90%; Population Mitotic Cells (%) [9]: 13%; Population Normal (%) [9]: 75%; Population Pyknosed Nuclei (%) [9]: 20%; Population Tubulin-Different-Phenotype (%) [9]: 76%; Total Cell Count [9]: 249; Population Apoptotic (%) [10]: 69%; Population Fragmented Nuclei (%) [10]: 16%; Population Healthy Nuclei (%) [10]: 67%; Population Hoechst High Intensity Objects (%) [10]: 25%; Population Mitochondria Different-Phenotype (%) [10]: 96%; Population Mitotic Cells (%) [10]: 30%; Population Normal (%) [10]: 74%; Population Pyknosed Nuclei (%) [10]: 16%; Population Tubulin-Different-Phenotype (%) [10]: 70%; Total Cell Count [10]: 212; Population Apoptotic (%) [11]: 86%; Population Fragmented Nuclei (%) [11]: 15%; Population Healthy Nuclei (%) [11]: 64%; Population Hoechst High Intensity Objects (%) [11]: 40%; Population Membrane Permeable-Phenotype (%) [11]: 1%; Population Mitochondria Different-Phenotype (%) [11]: 92%; Population Mitotic Cells (%) [11]: 13%; Population Normal (%) [11]: 59%; Population Pyknosed Nuclei (%) [11]: 20%; Population Tubulin-Different-Phenotype (%) [11]: 54%; Total Cell Count [11]: 298; Population Apoptotic (%) [12]: 87%; Population Fragmented Nuclei (%) [12]: 13%; Population Healthy Nuclei (%) [12]: 58%; Population Hoechst High Intensity Objects (%) [12]: 34%; Population Membrane Permeable-Phenotype (%) [12]: 0%; Population Mitochondria Different-Phenotype (%) [12]: 100%; Population Mitotic Cells (%) [12]: 12%; Population Normal (%) [12]: 65%; Population Pyknosed Nuclei (%) [12]: 28%; Population Tubulin-Different-Phenotype (%) [12]: 73%; Total Cell Count [12]: 223
